We go through twelve compounds from ChEMBL document CHEMBL1131098, “Synthesis and antitumor activity of 4-aminomethylthioxanthenone and 5-aminomethylbenzothiopyranoindazole derivatives” (J Med Chem, 1998).

Activity calls are given as the source filed them.

The subject of test [1] is Mus musculus. The test can be described thus: Maximum tolerated dose administarted iv (mg/kg) to mice. It is filed as functional. Summed up: (§1)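 BDF1 mice were implanted bilaterally sc on day 0 with 30–60-mg Panc03 tumor fragments. Intravenous chemotherapy began 3 days after implantation. The maximum tolerated dose was defined as the LD10 or less and was expressed in mg/kg.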

The species named for test [2] is Mus musculus. The test can be described thus: Tumor growth inhibition was measured as ratio of median tumor burden in the treatment group*100(T) / median tumor burden in the control group(C);g= not active signifies %T/C>42. It is filed as functional, organism-based. Put shortly: (§2)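 BDF1 mice implanted bilaterally sc with 30–60-mg Panc03 fragments on day 0. Dosing iv at the maximum tolerated dose (LD10 or less), starting 3 days after implantation. Tumor growth inhibition expressed as %T/C; %T/C > 42 counted as not active.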

The species entered for test [3] is Mus musculus. The test can be described thus: compound was tested for murine tumor growth inhibition,T/C value ([…]/control) in mice. It is filed as functional. Summed up:
as §2

The subject of test [4] is Mus musculus. The test can be described thus: compound was tested for maximum tolerated dose administarted iv (mg/kg). It is filed as functional. Put shortly:
as §1

The test system of test [5] is Mus musculus. The test can be described thus: In vivo antitumor activity measured in mice against the Colon26/A murine solid tumors. Type of test: functional.
In test [6] the test system is Mus musculus. The test can be described thus: In vivo antitumor activity measured in mice against the Mam16/C murine solid tumors. Type of test: functional.
Test [7] has as its system Mus musculus. The test can be described thus: In vivo antitumor activity measured in mice against the Panc 02 murine solid tumors. Type of test: functional.
The test system of test [8] is Mus musculus. The test can be described thus: In vivo antitumor activity measured in mice against the Colon38 murine solid tumors. It is filed as functional.
In test [9] the test system is Mus musculus. The test can be described thus: In vivo antitumor activity measured in mice against the Colon51 murine solid tumors. Type of test: functional.
The species entered for test [10] is Mus musculus. The test can be described thus: The long term cures (LTC) value is the number of mice in a group with no palpable tumor. Type of test: functional. Summed up: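 Panc03-bearing BDF1 mice (bilateral sc fragments) dosed iv at the maximum tolerated dose from day 3. Long-term cure is a mouse with no palpable tumor after at least 86 days, reported as cured mice over total mice per treatment group.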

As for `CCN(CC)CCN(C)c1ccc(CNC)c2sc3ccccc3c(=O)c12`, the MTD in test [1] was 1506 mg/kg. In test [2], the T/C result was “inactive”.

On to `CCN(CC)CCNc1ccc(CN2C(=O)c3ccccc3C2=O)c2sc3ccccc3c(=O)c12`, for which the T/C in test [3] was 38%.

Compound `CCN(CC)CCNc1ccc(CNc2ccccc2)c2sc3ccccc3c(=O)c12` yielded an MTD in test [1] of 674 mg/kg. For the same compound, the T/C result in test [2] is “inactive”.

For `CCN(CC)CCNc1ccc(CNC)c2sc3ccc(Br)cc3c(=O)c12`, in test [4], the maximum tolerated dose (MTD) was determined as 345 mg/kg. Also, the T/C entry in test [2] is “inactive”.

As for `CCN(CC)CCNc1ccc(CN)c2sc3ccc(Br)cc3c(=O)c12`, the MTD in [4] was 967 mg/kg. For the same compound, the T/C entry in test [2] is “inactive”.

`CCN(CC)CCNc1ccc(CNS(=O)(=O)c2ccc(F)cc2)c2sc3ccccc3c(=O)c12`: in test [1], the MTD was >1597 mg/kg. Moreover, the T/C entry in [2] was “inactive”.

`O=P1(N(CCCl)CCCl)NCCCO1` (configuration not stated) [CYCLOPHOSPHAMIDE ANHYDROUS]: the values for the T/C in test [5], in [6] and in test [7] were 8%, 0% and 36%, respectively.

In test [4], `CCN(CC)CCNc1ccc(CNS(C)(=O)=O)c2sc3ccc(Br)cc3c(=O)c12` displayed an MTD of 1281 mg/kg. Further, in test [2], the T/C entry is “inactive”.

Regarding `CCN(CC)CCNc1ccc(CNS(C)(=O)=O)c2sc3ccccc3c(=O)c12`, the T/C was 29% in [5]; 0% in test [8]; 14% in [9]; 6% in test [6]; 23% in test [7]. In test [10], this compound yielded an LTC of 0.6.

As for `CCN(CC)CCNc1ccc(CNS(=O)(=O)c2ccc(Cl)cc2)c2sc3ccccc3c(=O)c12`, the maximal tolerated dose (MTD) in [1] was >1500 mg/kg. The T/C entry in [2] is “inactive”.

For `COc1cccc2c1C(=O)c1c(O)c3c(c(O)c1C2=O)C[C@@](O)(C(=O)CO)C[C@@H]3O[C@H]1C[C@H](N)[C@H](O)[C@H](C)O1` [DOXORUBICIN], the T/C is on record as 7% in [5]; 0% in test [8]; 21% in test [9]; 0% in [6]; 35% in test [7]. The LTC in test [10] amounted to 0.2.

In [1], `CCN(CC)CCNc1ccc(CN2C(=O)c3ccccc3S2(=O)=O)c2sc3ccccc3c(=O)c12` yielded an MTD of 740 mg/kg. The T/C result in test [2] is “inactive”.
